Data set [1] deals with MRC-5 (human lung fibroblast) cells. Briefly: MTT cytotoxicity assay in MRC-5 cells. Format: cell-based. The following applies: read-out: IC50 MRC-5 Normoxia, MRC-5 normal lung fibroblasts. (In general: Tetrazolium dyes change colour on reduction, which living cells bring about.)
Another data set concerns HeLa and A549 cell lines. The format is cell-based, human.
Another data set concerns A549 cells. Briefly: Cellular uptake of cobalt by GFAAS, normalised to protein. Format: cell-based, human. The following applies: A549, 100 μM complex, 24 h.
The test system of data set [2] is A549 (human lung cancer) cells. Briefly: MTT cytotoxicity assay in A549 cells. Format: cell-based.
For data set [3], the system named is HeLa (human cervical cancer) cells. Briefly: MTT cytotoxicity assay in HeLa cells. The format is cell-based. The following applies: for IC50: Homo sapiens, HeLa.
For data set [4] the following is noted: observed in other studies; cited from earlier work.
Data set [5] in a line: Cyclic voltammetry in anhydrous DMF. The format is physicochemical. The following applies: vs SCE, glassy carbon, 0.10 M TBAP, 100 mV/s, 25 °C; for Epc, Co(III/II): irreversible peak potential.
A short description of data set [6]: N-methylimidazole challenge. Format: physicochemical. The following applies: 1 mM complex, 5 mM N-methylimidazole, pH 7.4 PBS, 37 °C, 24 h. The method in brief: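 Complex at 1 mM final in pH 7.4 PBS with 5 mM N-methylimidazole as competing ligand. Analysed by RP-HPLC right after mixing, then again after 24 h at 37 °C. C18 column (250 × 4.6 mm, 5 μm), 1 mL/min, UV at 220 and 260 nm. Gradient: 10% MeOH/water with 0.1% TFA for 5 min, then linear to 100% MeOH (0.1% TFA) over 20 min. Starting, mono- and disubstituted species quantified from peak areas.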

The subject of a further data set is hypoxic cells. The following applies: uptake, hypoxia vs normoxia; cited from earlier work.
The conditions of data set [7]: value reported for the hypoxia-imaging agent; cited from earlier work.
[8] abbreviates: read-out: IC50 Without TM, A549, without tetrathiomolybdate.

Like-named read-outs stand apart in the source and are kept apart here. Some results are limits rather than exact numbers.

Results on 13 compounds are retold here after paper PMC8113979 (Inorganic chemistry, 2017).

For orientation: IC50 means the concentration at which inhibition is half-maximal. On to `N.N.[Cl][Pt][Cl]` [Cisplatin, cisplatin], for which the IC50 in [1] stood at 3.5 ± 1.2 µM. In addition, the “difference in activity under hypoxic versus normoxic conditions” value in the data set with HeLa and A549 cell lines is “no difference”.
For the compound `O=[N+]([O-])[O-].O=[N+]([O-])[O-].[Co+2]` [Co(NO3)2, reference compound], in the data set on A549 cells, the “Hypoxia/Normoxia Ratio of uptake” value was 0.88 ± 0.09, the “Co/Protein (Hypoxia)” value amounted to 33 ± 3 pg/µg and the “Co/Protein (Normoxia)” value was 37 ± 2 pg/µg. The IC50 in [1] is over 500 µM.
Turning to `NC(=S)N/N=C/C=N/NC(N)=S` [GTS, glyoxal bis(thiosemicarbazone)], the figures for the half-maximal inhibitory concentration (IC50) in [1] and in data set [2] (setting [8]) were over 20 µM and 0.02 ± 0.01 µM, respectively.
Turning to `[SH-].[SH-].[S]=[Mo]=[S]` [TM, tetrathiomolybdate], the “effect on cell viability” value in data set [2] (A549, 5 μM concentration) is “a TM does not affect the cell viability at 5 μM concentration”.
In data set [3] (HeLa cells, in our lab), `Nc1n[n+]([O-])c2ccccc2[n+]1[O-]` [Tirapazamine] displayed a hypoxia selectivity index of 3.3. Further, the 50% inhibitory concentration (IC50) in data set [3] (read-out: IC50 HeLa Hypoxia) was 13 ± 4.2 µM; in [3] (read-out: IC50 HeLa Normoxia), 44 ± 19 µM; in [2] (Homo sapiens, A549, read-out: IC50 A549 Hypoxia), 11 ± 6.5 µM; in data set [2] (Homo sapiens, A549, read-out: IC50 A549 Normoxia), 60 ± 5.4 µM. Also, the “typical hypoxia selectivity index” value in [4] was 10.
With `CC(=NN=C(N)[S-])C(C)=NN=C(N)[S-].NCc1ccccc1.NCc1ccccc1.O=[N+]([O-])[O-].[Co+3]` [[Co(ATS)(BnA)2]^+], in [5], the “E1/2,Co(II/I)” value is listed as −1.18 V and the “Epc, Co(III/II)” value is −0.83 V. Also, in data set [6], the “% Disubstituted” value is listed as 93%, the “% Intact” value is 0% and the “% Monosubstituted” value came to 7%.
For `CC(=NN=C(N)[S-])C(C)=NN=C(N)[S-].O=[N+]([O-])[O-].[Co+3].c1c[nH]cn1.c1c[nH]cn1` [[Co(ATS)(Im)2]^+], in data set [5], the “E1/2,Co(II/I)” value was −1.19 V and the “Epc, Co(III/II)” value is given as −0.86 V. Besides, in data set [6], the “% Disubstituted” value is recorded as 46%, the “% Intact” value is listed as 11% and the “% Monosubstituted” value amounted to 43%.
Turning to `CC(=NN=C(N)[S-])C(C)=NN=C(N)[S-].N.N.O=[N+]([O-])[O-].[Co+3]` [[Co(ATS)(NH3)2]^+], in data set [5], the “E1/2,Co(II/I)” value is −1.18 V and the “Epc, Co(III/II)” value is recorded as −1.10 V. Also, in data set [6], the “% Disubstituted” value stood at 35%, the “% Intact” value stood at 38% and the “% Monosubstituted” value amounted to 27%.
With `NC([S-])=NN=CC=NN=C(N)[S-].O=[N+]([O-])[O-].[Co+3].c1c[nH]cn1.c1c[nH]cn1` [[Co(GTS)(Im)2]^+], in the data set with A549 cells, the “Hypoxia/Normoxia Ratio of uptake” value is on record as 1.40 ± 0.09, the “Co/Protein (Hypoxia)” value is 20 ± 1 pg/µg and the “Co/Protein (Normoxia)” value amounted to 15 ± 1 pg/µg. Also, the half-maximal inhibitory concentration (IC50) in data set [1] is over 250 µM. Moreover, in data set [5], the “E1/2,Co(II/I)” value is listed as “–1.00 V” and the “Epc, Co(III/II)” value was “–0.72 V”. Further, in [6], the “% Disubstituted” value came to 58% and the “% Intact” value stood at 6%. Besides, the IC50 in data set [2] (setting [8]) was 2.6 ± 0.4 µM.
As to `CC(C=NN=C(N)[S-])=NN=C(N)[S-].NCc1ccccc1.NCc1ccccc1.O=[N+]([O-])[O-].[Co+3]` [[Co(PTS)(BnA)2]^+], in data set [5], the “E1/2,Co(II/I)” value is on record as “–1.14 V” and the “Epc, Co(III/II)” value was “–0.84 V”. Further, in data set [6], the “% Disubstituted” value was 93%, the “% Intact” value came to 1% and the “% Monosubstituted” value stood at 6%.
For `CC(C=NN=C(N)[S-])=NN=C(N)[S-].O=[N+]([O-])[O-].[Co+3].c1c[nH]cn1.c1c[nH]cn1` [[Co(PTS)(Im)2]^+], in that order: “–1.12 V”, “–0.84 V”, 54%, 7% and 39%.
On to `CC(C=NN=C(N)[S-])=NN=C(N)[S-].N.N.O=[N+]([O-])[O-].[Co+3]` [[Co(PTS)(NH3)2]^+], for which, in data set [5], the “E1/2,Co(II/I)” value is “–1.11 V” and the “Epc, Co(III/II)” value is “–0.92 V”. Further, in [6], the “% Disubstituted” value came to 22%, the “% Intact” value is 56% and the “% Monosubstituted” value is given as 22%.
Consider `CN=C([S-])N/N=C(C)/C(C)=N/NC([S-])=NC.[Cu+2]` [[Cu(ATSM)]], for which the hypoxia selectivity in the data set on hypoxic cells is reported as 5 ×. Moreover, the reduction potential in data set [7] is reported as −0.59 V.
